Measurements taken from publication PMC2903386 (The Journal of Biological Chemistry, 2010).
Values belong to the compound of their own block, whether it stands above or below them. Non-standard residues stand in square brackets, D forms with d. Residues, ends and D or L forms follow the SMILES beside them. *: point of attachment. X1 = CC[N+]1=C(C=CC=CC=C2N(CCCCCC(=O)NCCN3C(=O)CC(*)C3=O)c3ccc(S(=O)(=O)O)cc3C2(C)C)C(C)(C)c2cc(S(=O)(=O)[O-])ccc21; Propanoyl(3-maleimido) = O=C1C=CC(=O)N1CCC(=O)*; Ahx = NCCCCCC(=O)O

How the values were obtained:
[1] = Tumor standardized uptake value; type: in vivo; conditions: mouse, iv
[2] = Effect of inhibitors on cleavage of RLQLKL ACPP by PyMT tumor cystic fluid; type: biochemical, mouse; conditions: for inhibition of cystic fluid cleavage of RLQLKL ACPP (in words): 5 μM Cy5-labeled RLQLKL ACPP, 2% cystic fluid, 2 h, 5 mM Ca-DTPA, 50 μM TPEN, 18 μM SB3CT, 50 nM GM6001, 0.26 μM prinomastat, 150 nM aprotinin, 100 μM leupeptin, 60 μM α1-antitrypsin, gel
How it was run: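 Cystic fluid was aspirated by syringe from surgically exposed fluid-filled mammary tumor nodules of PyMT mice. The 5 μm Cy5 peptide was incubated at 37 °C for 2 h in PBS with 1 μm ZnCl2. Inhibitors were used at manufacturer-recommended concentrations, including 10 μm E-64, 1 μm pepstatin A, protease inhibitor mixture III (1:1000) and mixture III plus DTPA. Cleavage was read by Tricine gel electrophoresis and Cy5 fluorescence imaging.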

trypsin = trypsin (Bos taurus, UniProt P00760); assay: Cleavage by purified trypsin; type: in vitro ADME, bovine; conditions: Cy5-labeled ACPP, gel (supplemental Fig. 4)
How it was run: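 Commercial active-form purified enzyme at 50 nm was incubated with 5 μm Cy5-labeled peptide in the manufacturer's recommended buffer. Samples were mixed with Tricine sample buffer, boiled 1 min, and resolved on 10–20% Tricine acrylamide gels. Gels were imaged quantitatively at excitation 628 ± 20 nm and emission >700 nm, and the percentage of cleaved versus uncleaved peptide was quantified.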

PyMT mammary tumors = assay: Fluorescence imaging contrast in PyMT tumor-bearing mice; type: in vivo, mouse; conditions: PyMT mice; for fluorescence contrast in tumors relative to adjacent normal tissue (in words): Cy5-labeled ACPP i.v., 6 h, data not shown
How it was run: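 PyMT transgenic mice bearing spontaneous mammary tumors were anesthetized with ketamine 80 mg/kg plus midazolam 5 mg/kg (1:1) and weighed. They were injected via the tail vein with Cy5 peptide: free peptide 100 μl of 100 μM (10 nmol) or albumin-reactive peptide 100 μl of 30 μM (3 nmol). Maestro imaging (ex 640 ± 24 nm, em >700 nm) was done at 6 h or 48 h, comparing tumor with adjacent normal tissue.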

[3] = Effect of inhibitors on cleavage of RLQLKL ACPP by tumor extract; type: biochemical, mouse; conditions: 5 μM Cy5-labeled RLQLKL ACPP, tumor extract 2.0 to 0.25%; 60 μM α1-antitrypsin; gel
How it was run: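 Fresh tumor tissue was gently homogenized in PBS on ice and spun at 14,000 × g for 1 min; the supernatant served as the extract. The 5 μm Cy5 peptide was digested at 37 °C in PBS containing 1 μm ZnCl2, with or without 60 μm α1-antitrypsin. Aliquots were taken from 20 min to 18 h, with the 2-h point reported. Cleavage was quantified by Tricine gel and fluorescence imaging.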

plasmin = assay: 50 nM plasmin; conditions: human recombinant, 37 °C, up to 2 h
neutrophil elastase = assay: 50 nM enzyme in the manufacturer's recommended buffer; conditions: up to 4 h
Tumor uptake = type: in vivo; conditions: nude, mouse, tumor (MDA-MB-435 M4A4 xenograft), iv, 10 nmol
How it was run: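 After imaging, mice were euthanized with isoflurane. 30 mg of each tissue was homogenized in 100 μl Tris pH 7.6 with 1% SDS, heated to 85 °C for 10 min, microwaved 10 s and spun at 20,500 × g for 15 min, then imaged. Tissue-specific spiked standards calibrated fluorescence. SUV = tissue peptide molality ÷ injected dose (mol/kg body weight). Values are means ± S.D.; two-tailed t tests.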

Chain of trypsin (P00760 24-246): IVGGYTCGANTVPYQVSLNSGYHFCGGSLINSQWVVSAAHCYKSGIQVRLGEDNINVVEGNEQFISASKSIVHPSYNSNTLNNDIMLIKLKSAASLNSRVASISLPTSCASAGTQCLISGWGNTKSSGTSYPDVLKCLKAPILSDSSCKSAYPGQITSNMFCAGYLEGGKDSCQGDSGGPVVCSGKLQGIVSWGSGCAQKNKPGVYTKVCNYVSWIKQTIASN

SUV [1]: 0.51 ± 0.05 SUV
Compound: CC[N+]1=C(C=CC=CC=C2N(CCCCCC(=O)NCCN3C(=O)CC(SC[C@@H](NC(=O)[C@@H](CCCNC(=N)N)NC(=O)[C@@H](CCCNC(=N)N)NC(=O)[C@@H](CCCNC(=N)N)NC(=O)[C@@H](CCCNC(=N)N)NC(=O)[C@@H](CCCNC(=N)N)NC(=O)[C@@H](CCCNC(=N)N)NC(=O)[C@@H](CCCNC(=N)N)NC(=O)[C@@H](CCCNC(=N)N)NC(=O)[C@@H](CCCNC(=N)N)NC(=O)CNC(=O)[C@H](C)NC(=O)[C@H](CC(C)C)NC(=O)CNC(=O)[C@H](CC(C)C)NC(=O)[C@@H]4CCCN4C(=O)CCCCCNC(=O)[C@@H](CCC(=O)O)NC(=O)[C@@H](CCC(=O)O)NC(=O)[C@@H](CCC(=O)O)NC(=O)[C@@H](CCC(=O)O)NC(=O)[C@@H](CCC(=O)O)NC(=O)[C@@H](CCC(=O)O)NC(=O)[C@@H](CCC(=O)O)NC(=O)[C@@H](CCC(=O)O)NC(=O)[C@H](N)CCC(=O)O)C(N)=O)C3=O)c3ccc(S(=O)(=O)O)cc3C2(C)C)C(C)(C)c2cc(S(=O)(=O)[O-])ccc21 (stereo partly shown) [PLGLAG ACPP, reference compound] (H-[dE][dE][dE][dE][dE][dE][dE][dE][dE][Ahx]PLGLAG[dR][dR][dR][dR][dR][dR][dR][dR][dR][dC](X1)-NH2)

Compound: O=S(=O)(CC1CS1)c1ccc(Oc2ccccc2)cc1 (stereo not shown) [SB3CT]
inhibition of cystic fluid cleavage of RLQLKL ACPP (in words) [2]: unaffected

Compound: aprotinin
inhibition of cystic fluid cleavage of RLQLKL ACPP (in words) [2]: partially inhibited

cleavage by trypsin (in words) (trypsin): efficiently cleaved
Compound: RTRYED [RTRYED ACPP]
fluorescence contrast in tumors relative to adjacent normal tissue (in words) (PyMT mammary tumors): little fluorescence contrast

Compound: CNC(=O)[C@H](Cc1c[nH]c2ccccc12)NC(=O)[C@@H](CC(=O)NO)CC(C)C [GM6001]
inhibition of cystic fluid cleavage of RLQLKL ACPP (in words) [2]: unaffected
inhibition of cystic fluid cleavage of RLQLKL ACPP at 1 μM (in words) ([2]; GM6001 at 1 μM, data not shown): no inhibition

Compound: O=C(O)CN(CCN(CC(=O)O)CC(=O)O)CCN(CC(=O)O)CC(=O)O [DTPA, diethylene triamine pentacetic acid]
inhibition of cystic fluid cleavage of RLQLKL ACPP (in words) [2]: unaffected

Compound: α1-antitrypsin: natural inhibitor of elastase [reference compound]
inhibition of cystic fluid cleavage of RLQLKL ACPP (in words) [2]: inhibited
inhibition of tumor extract cleavage of RLQLKL ACPP (in words) [3]: significantly inhibited

cleavage by trypsin (in words) (trypsin): efficiently cleaved
Compound: GMMYRS [GMMYRS ACPP]
fluorescence contrast in tumors relative to adjacent normal tissue (in words) (PyMT mammary tumors): little fluorescence contrast

Compound: CC(=O)N[C@@H](CC(C)C)C(=O)N[C@@H](CC(C)C)C(=O)N[C@H](C=O)CCCNC(=N)N [leupeptin]
inhibition of cystic fluid cleavage of RLQLKL ACPP (in words) [2]: partially inhibited

Compound: CC[N+]1=C(C=CC=CC=C2N(CCCCCC(=O)NCCN3C(=O)CC(SC[C@@H](NC(=O)[C@@H](CCCNC(=N)N)NC(=O)[C@@H](CCCNC(=N)N)NC(=O)[C@@H](CCCNC(=N)N)NC(=O)[C@@H](CCCNC(=N)N)NC(=O)[C@@H](CCCNC(=N)N)NC(=O)[C@@H](CCCNC(=N)N)NC(=O)[C@@H](CCCNC(=N)N)NC(=O)[C@@H](CCCNC(=N)N)NC(=O)[C@@H](CCCNC(=N)N)NC(=O)[C@H](CC(C)C)NC(=O)[C@H](CCCCNC(C)=O)NC(=O)[C@H](CC(C)C)NC(=O)[C@H](CCC(N)=O)NC(=O)[C@H](CC(C)C)NC(=O)[C@H](CCCNC(=N)N)NC(=O)CCCCCNC(=O)[C@@H](CCC(=O)O)NC(=O)[C@@H](CCC(=O)O)NC(=O)[C@@H](CCC(=O)O)NC(=O)[C@@H](CCC(=O)O)NC(=O)[C@@H](CCC(=O)O)NC(=O)[C@@H](CCC(=O)O)NC(=O)[C@@H](CCC(=O)O)NC(=O)[C@@H](CCC(=O)O)NC(=O)[C@@H](CCC(=O)O)NC(=O)CCN4C(=O)C=CC4=O)C(N)=O)C3=O)c3ccc(S(=O)(=O)O)cc3C2(C)C)C(C)(C)c2cc(S(=O)(=O)[O-])ccc21 (stereo partly shown) [Mal-RLQLK(Ac)L ACPP] ({Propanoyl(3-maleimido)}-[dE][dE][dE][dE][dE][dE][dE][dE][dE][Ahx]RLQLK(Ac)L[dR][dR][dR][dR][dR][dR][dR][dR][dR][dC](X1)-NH2)
SUV at 48 h ([1]; PyMT, 3 nmol): 2.3 ± 0.6 SUV
Tumor to non-tumor contrast, albumin-reactive peptide (PyMT mammary tumors; fluorescence imaging 48 h postinjection of 3 nmol): 5.1 fold

Compound: c1ccc(CN(CCN(Cc2ccccn2)Cc2ccccn2)Cc2ccccn2)nc1 [TPEN, N,N,N′,N-tetrakis (2-pyridylmethyl) ethylenediamine]
inhibition of cystic fluid cleavage of RLQLKL ACPP (in words) [2]: unaffected

SUV [1]: 0.14 ± 0.06 SUV
Compound: CC[N+]1=C(C=CC=CC=C2N(CCCCCC(=O)NCCN3C(=O)CC(SC[C@@H](NC(=O)[C@@H](CCCNC(=N)N)NC(=O)[C@@H](CCCNC(=N)N)NC(=O)[C@@H](CCCNC(=N)N)NC(=O)[C@@H](CCCNC(=N)N)NC(=O)[C@@H](CCCNC(=N)N)NC(=O)[C@@H](CCCNC(=N)N)NC(=O)[C@@H](CCCNC(=N)N)NC(=O)[C@@H](CCCNC(=N)N)NC(=O)[C@@H](CCCNC(=N)N)NC(=O)CNC(=O)[C@@H](C)NC(=O)[C@@H](CC(C)C)NC(=O)CNC(=O)[C@@H](CC(C)C)NC(=O)[C@H]4CCCN4C(=O)CCCCCNC(=O)[C@@H](CCC(=O)O)NC(=O)[C@@H](CCC(=O)O)NC(=O)[C@@H](CCC(=O)O)NC(=O)[C@@H](CCC(=O)O)NC(=O)[C@@H](CCC(=O)O)NC(=O)[C@@H](CCC(=O)O)NC(=O)[C@@H](CCC(=O)O)NC(=O)[C@@H](CCC(=O)O)NC(=O)[C@H](N)CCC(=O)O)C(N)=O)C3=O)c3ccc(S(=O)(=O)O)cc3C2(C)C)C(C)(C)c2cc(S(=O)(=O)[O-])ccc21 (stereo partly drawn) [PLGLAG ACPP D-amino acid control, reference compound] (H-[dE][dE][dE][dE][dE][dE][dE][dE][dE][Ahx][dP][dL]G[dL][dA]G[dR][dR][dR][dR][dR][dR][dR][dR][dR][dC](X1)-NH2)

Compound: CC[N+]1=C(C=CC=CC=C2N(CCCCCC(=O)NCCN3C(=O)CC(SC[C@@H](NC(=O)[C@@H](CCCNC(=N)N)NC(=O)[C@@H](CCCNC(=N)N)NC(=O)[C@@H](CCCNC(=N)N)NC(=O)[C@@H](CCCNC(=N)N)NC(=O)[C@@H](CCCNC(=N)N)NC(=O)[C@@H](CCCNC(=N)N)NC(=O)[C@@H](CCCNC(=N)N)NC(=O)[C@@H](CCCNC(=N)N)NC(=O)[C@@H](CCCNC(=N)N)NC(=O)[C@@H](CC(C)C)NC(=O)[C@@H](CCCCN)NC(=O)[C@@H](CC(C)C)NC(=O)[C@@H](CCC(N)=O)NC(=O)[C@@H](CC(C)C)NC(=O)[C@@H](CCCNC(=N)N)NC(=O)CCCCCNC(=O)[C@@H](CCC(=O)O)NC(=O)[C@@H](CCC(=O)O)NC(=O)[C@@H](CCC(=O)O)NC(=O)[C@@H](CCC(=O)O)NC(=O)[C@@H](CCC(=O)O)NC(=O)[C@@H](CCC(=O)O)NC(=O)[C@@H](CCC(=O)O)NC(=O)[C@@H](CCC(=O)O)NC(=O)[C@H](N)CCC(=O)O)C(N)=O)C3=O)c3ccc(S(=O)(=O)O)cc3C2(C)C)C(C)(C)c2cc(S(=O)(=O)[O-])ccc21 (stereo partly shown) [rlqlkl ACPP]
SUV at 6 h ([1]; PyMT, 10 nmol): 0.13 ± 0.03 SUV

not cleaved (plasmin): not cleaved by plasmin (2 h)
fragment found (neutrophil elastase): K(Ac)Lr9c-(Cy5), major
Compound: H2N-e9-(ahx)-RLQLK(Ac)L-r9-c-(Cy5)-NH2

Compound: CC[N+]1=C(C=CC=CC=C2N(CCCCCC(=O)NCCN3C(=O)CC(SC[C@@H](NC(=O)[C@@H](CCCNC(=N)N)NC(=O)[C@@H](CCCNC(=N)N)NC(=O)[C@@H](CCCNC(=N)N)NC(=O)[C@@H](CCCNC(=N)N)NC(=O)[C@@H](CCCNC(=N)N)NC(=O)[C@@H](CCCNC(=N)N)NC(=O)[C@@H](CCCNC(=N)N)NC(=O)[C@@H](CCCNC(=N)N)NC(=O)[C@@H](CCCNC(=N)N)NC(=O)[C@@H](CC(C)C)NC(=O)[C@@H](CCCCN)NC(=O)[C@@H](CC(C)C)NC(=O)[C@@H](CCC(N)=O)NC(=O)[C@@H](CC(C)C)NC(=O)[C@@H](CCCNC(=N)N)NC(=O)CCCCCNC(=O)[C@@H](CCC(=O)O)NC(=O)[C@@H](CCC(=O)O)NC(=O)[C@@H](CCC(=O)O)NC(=O)[C@@H](CCC(=O)O)NC(=O)[C@@H](CCC(=O)O)NC(=O)[C@@H](CCC(=O)O)NC(=O)[C@@H](CCC(=O)O)NC(=O)[C@@H](CCC(=O)O)NC(=O)[C@H](N)CCC(=O)O)C(N)=O)C3=O)c3ccc(S(=O)(=O)O)cc3C2(C)C)C(C)(C)c2cc(S(=O)(=O)[O-])ccc21 (stereo partly shown) [rlqlkl]
SUV at 6 h (Tumor uptake): 0.34 ± 0.16 SUV

Compound: CC1(C)SCCN(S(=O)(=O)c2ccc(Oc3ccncc3)cc2)[C@H]1C(=O)NO [prinomastat]
inhibition of cystic fluid cleavage of RLQLKL ACPP (in words) [2]: unaffected
